This assay is described as follows: Inhibition of IL-1-alpha-induced NF-kappaB activation in HeLa cells assessed as blocking of p50/p65 nuclear translocation. Type of assay: cell-based. Particulars: Homo sapiens. An outline of the steps:
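HeLa cells stimulated with IL-1α (5 ng/ml) with or without compound for 30 min, then fixed and immunostained for p65 with Hoechst nuclear counterstain. Plates were scanned by fluorescence imaging microscopy. IC50 = concentration reducing nuclear minus cytoplasmic p65 fluorescence by 50%.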
In the case of `CC(C)c1cccc(C(C)C)c1N1C(=O)c2ccc([N+](=O)[O-])cc2C1=O`, the 50% inhibitory concentration (IC50) is over 50 µM.

Consider `Cc1ccc2c(c1)C(=O)N(c1c(C(C)C)cccc1C(C)C)C2=O`, for which the IC50 was over 50 µM.

`CC(C)c1ccccc1N1C(=O)c2ccc(O)cc2C1=O`: the IC50 is over 50 µM.

As to `CC(C)c1cccc(C(C)C)c1N1C(=O)c2cccc(N)c2C1=O`, the IC50 was over 50 µM.

`CC(C)c1cccc(C(C)C)c1N1C(=O)c2cccc(O)c2C1=O`: the 50% inhibitory concentration (IC50) is 4.95 µM.

Turning to `CC(C)c1cccc(C(C)C)c1N1C(=O)c2ccc(N)cc2C1=O`, the IC50 worked out at 29.5 µM.

Regarding `Nc1cccc2c1C(=O)N(C1CCC(=O)NC1=O)C2=O` (centres undefined) [POMALIDOMIDE], the IC50 was 1.27 µM.

Turning to `CC(C)c1cccc(C(C)C)c1N1C(=O)c2ccc(C(=O)O)cc2C1=O`, the half-maximal inhibitory concentration (IC50) was over 50 µM.

On to `CCCc1ccccc1N1C(=O)c2ccc(O)cc2C1=O`, for which the IC50 is over 50 µM.

As to `CC(C)c1cccc(C(C)C)c1N1C(=O)c2ccc(Cl)cc2C1=O`, the IC50 was over 50 µM.

Take `O=C1CCC(N2C(=O)c3ccccc3C2=O)C(=O)N1` (centres undefined) [THALIDOMIDE]: the half-maximal inhibitory concentration (IC50) was 2.04 µM.

With `CC(C)c1cccc(C(C)C)c1N1C(=O)c2ccc(O)cc2C1=O`, the half-maximal inhibitory concentration (IC50) came to 0.53 µM.

Regarding `CCc1cccc(CC)c1N1C(=O)c2ccc(O)cc2C1=O`, the IC50 was over 50 µM.

For the compound `O=C1c2ccc(O)cc2C(=O)N1c1c(F)cccc1F`, the concentration for half-maximal inhibition (IC50) is over 50 µM.

Turning to `COC(=O)c1ccc2c(c1)C(=O)N(c1c(C(C)C)cccc1C(C)C)C2=O`, the 50% inhibitory concentration (IC50) was over 50 µM.

With `CC(C)(C)c1ccc(S(=O)(=O)/C=C/C#N)cc1` [BAY-11-7085], the IC50 was determined as 0.1 µM.

Consider `CC(C)c1cccc(C(C)C)c1N1C(=O)c2ccc(OS(N)(=O)=O)cc2C1=O`, for which the concentration for half-maximal inhibition (IC50) is over 50 µM.

Consider `CC(C)(C)c1ccccc1N1C(=O)c2ccc(O)cc2C1=O`, for which the IC50 is over 50 µM.

For `O=C1c2ccc(O)cc2C(=O)N1c1c(Br)cccc1Br`, the IC50 is 0.43 µM.

For `CC(=O)Nc1ccc2c(c1)C(=O)N(c1c(C(C)C)cccc1C(C)C)C2=O`, the 50% inhibitory concentration (IC50) is over 50 µM.

Turning to `O=C1c2ccc(O)cc2C(=O)N1c1c(Cl)cccc1Cl`, the IC50 was over 50 µM.

Consider `CC(C)c1cccc(C(C)C)c1N1C(=O)c2cccc([N+](=O)[O-])c2C1=O`, for which the IC50 was over 50 µM.

On to `CC(C)c1cccc(C(C)C)c1N1C(=O)c2ccccc2C1=O`, for which the concentration for half-maximal inhibition (IC50) was over 50 µM.

With `Cc1cccc(C)c1N1C(=O)c2ccc(O)cc2C1=O`, the IC50 is over 50 µM.

One may read the IC50 as the point on the concentration scale where inhibition reaches its midpoint.
